# Publication PMC7703486 (Angewandte Chemie (International ed. in English), 2020)
# Like-named read-outs stand apart in the source and are kept apart here.
# How the values were obtained:
# [1] = biological target: CDK2/cyclin A (Homo sapiens, UniProt P24941); test: Biochemical assay CDK2/cyclin A
# [2] = biological target: CDK1/cyclin B (Homo sapiens, UniProt P06493); test: Biochemical assay CDK1/cyclin B
# [3] = biological target: T1, CDK2 (Homo sapiens, UniProt P24941); test: Immunoblot degradation in Jurkat cells, CDK2; assay type: cell-based; conditions: 6 hours
# Summary of the method: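 Jurkat cells exposed 6 h to test compound, at 1 μM in the initial degrader screen and otherwise at the indicated concentrations, then CDK2 read by immunoblot. Cereblon dependence was checked with an analogue carrying a methylated glutarimide that cannot engage cereblon, under the same 6 h conditions.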
# [4] = biological target: T2, CDK6 (Homo sapiens, UniProt Q00534); test: Immunoblot degradation in Jurkat cells, CDK6; assay type: cell-based; conditions: 6 hours
# [5] = biological target: CDK7 (Homo sapiens, UniProt P50613); test: Immunoblot degradation in Jurkat cells, CDK7; assay type: cell-based; conditions: 6 hours
# [6] = biological target: T3, CDK4 (Homo sapiens, UniProt P11802); test: Immunoblot degradation in Jurkat cells, CDK4; assay type: cell-based; conditions: 6 hours
# [7] = biological target: T3, CDK4; test: Immunoblot degradation in OVCAR8 cells, CDK4; assay type: cell-based; conditions: OVCAR8 cells (Figure S2)
# [8] = biological target: T4, CDK1 (Homo sapiens, UniProt P06493); test: Immunoblot degradation in Jurkat cells, CDK1; assay type: cell-based; conditions: 6 hours
# [9] = biological target: T5, CDK5 (Homo sapiens, UniProt Q00535); test: Immunoblot degradation in Jurkat cells, CDK5; assay type: cell-based; conditions: 6 hours
# [10] = biological target: T2, CDK6; test: Immunoblot degradation in OVCAR8 cells, CDK6; assay type: cell-based; conditions: OVCAR8 cells (Figure S2)
# [11] = biological target: CDK9 (Homo sapiens, UniProt P50750); test: Immunoblot degradation in Jurkat cells, CDK9; assay type: cell-based; conditions: 6 hours
# [12] = biological target: CDK6/cyclin D1 (Homo sapiens, UniProt Q00534); test: Biochemical assay CDK6/cyclin D1
# [13] = biological target: CDK4/cyclin D1 (Homo sapiens, UniProt P11802); test: Biochemical assay CDK4/cyclin D1
# [14] = biological target: CDK9/cyclin T1 (Homo sapiens, UniProt P50750); test: Biochemical assay CDK9/cyclin T1
# [15] = biological target: CDK7/cyclin H (Homo sapiens, UniProt P50613); test: Biochemical assay CDK7/cyclin H
# [16] = biological target: CDK5/p25 (Homo sapiens, UniProt Q00535); test: Biochemical assay CDK5/p25
# [17] = biological target: JNK2 (MAPK9) (Homo sapiens, UniProt P45984); test: Pulse-chase SILAC MS proteomics in OVCAR8 cells, JNK2; assay type: cell-based; conditions: OVCAR8, 250 nM, 6 hours
# [18] = biological target: T6, Aurora A (Homo sapiens, UniProt O14965); test: Biochemical activity assay Aurora A
# T6 sequence (O14965 1-403): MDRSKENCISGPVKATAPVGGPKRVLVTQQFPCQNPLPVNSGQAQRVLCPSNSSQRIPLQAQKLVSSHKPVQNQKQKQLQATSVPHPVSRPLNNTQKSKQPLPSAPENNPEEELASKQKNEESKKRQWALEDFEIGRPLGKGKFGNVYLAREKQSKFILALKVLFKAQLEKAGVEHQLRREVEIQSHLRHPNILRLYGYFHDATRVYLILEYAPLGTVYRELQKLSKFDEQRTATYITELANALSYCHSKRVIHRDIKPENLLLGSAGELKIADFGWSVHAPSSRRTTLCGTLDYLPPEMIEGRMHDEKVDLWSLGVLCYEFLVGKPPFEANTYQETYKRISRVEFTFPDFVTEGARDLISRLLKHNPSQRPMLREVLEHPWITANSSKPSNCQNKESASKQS
# [19] = biological target: T1, CDK2; test: Immunoblot degradation in CRBN-null Jurkat cells, CDK2; assay type: cell-based; conditions: 6 hours
# Summary of the method: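 Used to test whether degradation requires cereblon: CRBN-null Jurkat cells treated 6 h with test compound, then CDK2 levels read by immunoblot.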
# [20] = test system: more than 400 kinases; test: KINOMEscan panel profiling; assay type: binding; conditions: 1 μM
# [21] = biological target: STK33 (Homo sapiens, UniProt Q9BYT3); test: Pulse-chase SILAC MS proteomics in OVCAR8 cells, STK33; assay type: cell-based; conditions: OVCAR8, 250 nM, 6 hours
# [22] = biological target: T1, CDK2; test: KINOMEscan, CDK2; assay type: binding; conditions: 1 μM; only CDK with potent inhibition; CDK1 not in panel
# [23] = biological target: T1, CDK2; test: Immunoblot degradation in OVCAR8 cells, CDK2; assay type: cell-based; conditions: 6 hours
# [24] = test system: OVCAR8 cells; test: Growth rate inhibition in OVCAR8 cells; assay type: cell-based
# [25] = biological target: T6, Aurora A; test: Pulse-chase SILAC MS proteomics in OVCAR8 cells, Aurora A; assay type: cell-based; conditions: OVCAR8, 250 nM, 6 hours
# [26] = biological target: RSK1 (RPS6KA1) (Homo sapiens, UniProt Q15418); test: Pulse-chase SILAC MS proteomics in OVCAR8 cells, RSK1; assay type: cell-based; conditions: OVCAR8, 250 nM, 6 hours
# [27] = biological target: T5, CDK5; test: Immunoblot degradation in OVCAR8 cells, CDK5; assay type: cell-based; conditions: 6 hours
# [28] = biological target: T4, CDK1; test: Immunoblot degradation in OVCAR8 cells, CDK1; assay type: cell-based; conditions: 6 hours
# [29] = biological target: T6, Aurora A; test: Degradation in OVCAR8 cells, Aurora A; assay type: cell-based; conditions: OVCAR8, same conditions (Figure S3)
# [30] = biological target: CRBN (Homo sapiens, UniProt Q96SW2); test: Cellular CRBN engagement assay; assay type: cell-based
# [31] = biological target: T1, CDK2; test: Pulse-chase SILAC MS proteomics in OVCAR8 cells, CDK2; assay type: cell-based; conditions: OVCAR8, 250 nM, 6 hours
# [32] = biological target: T5, CDK5; test: Pulse-chase SILAC MS proteomics in OVCAR8 cells, CDK5; assay type: cell-based; conditions: OVCAR8, 250 nM, 6 hours
# [33] = read-out: CDK2/cyclin A IC50, Table 1, degraders, tested in duplicate
# [34] = read-out: CDK1/cyclin B IC50, Table 1, degraders, tested in duplicate
# [35] = read-out: CDK2 IC50, Table 2, w/cyclin A, duplicate
# [36] = read-out: CDK6 IC50, Table 2, w/cyclin D1, duplicate
# [37] = read-out: CDK4 IC50, Table 2, w/cyclin D1, duplicate
# [38] = read-out: CDK1 IC50, Table 2, w/cyclin B, duplicate
# [39] = read-out: CDK5 IC50, Table 2, w/p25, duplicate
# CDK9/cyclin T1, sequence (P50750 whole entry): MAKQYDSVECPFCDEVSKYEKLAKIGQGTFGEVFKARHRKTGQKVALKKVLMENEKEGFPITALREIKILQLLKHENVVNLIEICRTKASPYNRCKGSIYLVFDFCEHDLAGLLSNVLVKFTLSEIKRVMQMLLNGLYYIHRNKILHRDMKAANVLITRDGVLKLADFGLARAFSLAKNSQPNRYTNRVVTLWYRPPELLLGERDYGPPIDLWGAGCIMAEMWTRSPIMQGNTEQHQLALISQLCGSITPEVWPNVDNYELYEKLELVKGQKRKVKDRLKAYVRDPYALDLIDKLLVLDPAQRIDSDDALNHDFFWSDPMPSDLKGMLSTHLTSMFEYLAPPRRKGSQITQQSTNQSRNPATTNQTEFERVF
# CDK9/cyclin T1, sequence (O60563 whole entry partner): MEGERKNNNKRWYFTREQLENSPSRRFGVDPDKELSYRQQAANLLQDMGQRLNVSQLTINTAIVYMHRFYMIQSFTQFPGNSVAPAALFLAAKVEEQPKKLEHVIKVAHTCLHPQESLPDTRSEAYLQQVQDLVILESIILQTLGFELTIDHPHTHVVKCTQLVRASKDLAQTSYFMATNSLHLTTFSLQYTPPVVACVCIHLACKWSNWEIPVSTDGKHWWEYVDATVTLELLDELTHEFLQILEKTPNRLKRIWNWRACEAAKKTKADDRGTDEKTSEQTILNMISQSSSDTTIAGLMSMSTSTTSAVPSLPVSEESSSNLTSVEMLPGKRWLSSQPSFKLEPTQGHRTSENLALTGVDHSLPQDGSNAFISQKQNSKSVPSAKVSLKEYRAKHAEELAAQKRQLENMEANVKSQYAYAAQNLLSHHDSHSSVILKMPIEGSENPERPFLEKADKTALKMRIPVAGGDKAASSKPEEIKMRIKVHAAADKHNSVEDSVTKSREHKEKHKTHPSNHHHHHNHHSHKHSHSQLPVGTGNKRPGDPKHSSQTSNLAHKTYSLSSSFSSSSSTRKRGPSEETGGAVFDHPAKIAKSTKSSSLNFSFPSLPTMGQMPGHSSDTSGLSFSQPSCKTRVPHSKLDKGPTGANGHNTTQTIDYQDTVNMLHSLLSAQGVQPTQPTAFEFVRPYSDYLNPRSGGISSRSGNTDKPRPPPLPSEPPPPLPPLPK
# CDK4/cyclin D1, sequence (P11802 whole entry): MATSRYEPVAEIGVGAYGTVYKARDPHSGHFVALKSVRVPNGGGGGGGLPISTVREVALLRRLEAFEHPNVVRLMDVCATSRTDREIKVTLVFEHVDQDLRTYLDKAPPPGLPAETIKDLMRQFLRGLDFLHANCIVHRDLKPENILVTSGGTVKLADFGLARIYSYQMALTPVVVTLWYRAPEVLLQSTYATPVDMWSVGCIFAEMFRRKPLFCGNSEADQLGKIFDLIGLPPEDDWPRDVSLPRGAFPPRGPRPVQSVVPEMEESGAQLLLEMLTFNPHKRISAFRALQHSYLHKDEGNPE
# CDK4/cyclin D1, sequence (P24385 whole entry partner): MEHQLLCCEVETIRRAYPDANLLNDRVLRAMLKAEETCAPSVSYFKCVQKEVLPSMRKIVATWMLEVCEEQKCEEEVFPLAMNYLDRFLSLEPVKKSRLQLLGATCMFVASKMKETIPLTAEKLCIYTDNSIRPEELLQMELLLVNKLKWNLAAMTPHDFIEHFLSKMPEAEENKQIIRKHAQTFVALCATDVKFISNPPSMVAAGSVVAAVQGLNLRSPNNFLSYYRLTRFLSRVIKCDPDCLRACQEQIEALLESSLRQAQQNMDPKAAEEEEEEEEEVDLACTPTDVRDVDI
# T3 sequence (P11802 whole entry): as the sequence (P11802 whole entry) above
# CDK1/cyclin B, sequence (P06493 whole entry): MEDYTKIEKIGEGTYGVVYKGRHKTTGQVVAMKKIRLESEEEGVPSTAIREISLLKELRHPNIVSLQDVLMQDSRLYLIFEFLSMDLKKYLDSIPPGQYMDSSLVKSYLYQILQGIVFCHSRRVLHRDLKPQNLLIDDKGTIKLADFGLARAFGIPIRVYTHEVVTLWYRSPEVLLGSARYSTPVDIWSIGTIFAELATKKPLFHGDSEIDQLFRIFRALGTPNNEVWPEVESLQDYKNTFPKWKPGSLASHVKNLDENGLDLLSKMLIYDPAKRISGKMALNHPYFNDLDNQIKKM
# CDK1/cyclin B, sequence (P14635 whole entry partner): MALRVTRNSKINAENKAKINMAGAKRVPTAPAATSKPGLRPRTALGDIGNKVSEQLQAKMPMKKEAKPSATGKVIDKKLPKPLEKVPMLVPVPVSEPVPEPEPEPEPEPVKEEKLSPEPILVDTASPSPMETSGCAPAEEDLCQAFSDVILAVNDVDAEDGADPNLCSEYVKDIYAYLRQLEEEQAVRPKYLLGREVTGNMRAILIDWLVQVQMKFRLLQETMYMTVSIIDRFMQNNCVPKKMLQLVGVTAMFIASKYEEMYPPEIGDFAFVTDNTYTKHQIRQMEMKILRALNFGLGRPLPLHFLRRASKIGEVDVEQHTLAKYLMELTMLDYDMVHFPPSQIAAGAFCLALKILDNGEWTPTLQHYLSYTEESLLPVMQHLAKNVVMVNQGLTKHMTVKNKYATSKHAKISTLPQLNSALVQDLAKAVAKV
# T4 sequence (P06493 whole entry): as the sequence (P06493 whole entry) above
# CDK7/cyclin H, sequence (P50613 whole entry): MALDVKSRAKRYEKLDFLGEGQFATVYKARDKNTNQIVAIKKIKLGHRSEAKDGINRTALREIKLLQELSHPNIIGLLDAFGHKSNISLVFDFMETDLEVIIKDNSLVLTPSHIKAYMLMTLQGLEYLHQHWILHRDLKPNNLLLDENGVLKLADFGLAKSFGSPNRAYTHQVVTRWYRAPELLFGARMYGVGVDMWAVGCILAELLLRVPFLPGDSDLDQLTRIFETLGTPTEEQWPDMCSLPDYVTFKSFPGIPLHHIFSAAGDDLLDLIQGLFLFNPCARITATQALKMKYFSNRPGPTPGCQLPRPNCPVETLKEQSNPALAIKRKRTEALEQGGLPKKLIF
# CDK7/cyclin H, sequence (P51946 whole entry partner): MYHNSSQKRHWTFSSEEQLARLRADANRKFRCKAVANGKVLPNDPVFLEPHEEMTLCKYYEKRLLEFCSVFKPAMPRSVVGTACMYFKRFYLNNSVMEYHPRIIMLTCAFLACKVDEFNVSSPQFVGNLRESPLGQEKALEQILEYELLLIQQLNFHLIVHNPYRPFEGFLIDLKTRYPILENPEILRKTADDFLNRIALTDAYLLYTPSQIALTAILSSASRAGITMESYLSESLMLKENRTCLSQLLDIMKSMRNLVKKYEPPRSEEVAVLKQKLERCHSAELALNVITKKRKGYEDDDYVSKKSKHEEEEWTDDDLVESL
# CDK6/cyclin D1, sequence (Q00534 whole entry): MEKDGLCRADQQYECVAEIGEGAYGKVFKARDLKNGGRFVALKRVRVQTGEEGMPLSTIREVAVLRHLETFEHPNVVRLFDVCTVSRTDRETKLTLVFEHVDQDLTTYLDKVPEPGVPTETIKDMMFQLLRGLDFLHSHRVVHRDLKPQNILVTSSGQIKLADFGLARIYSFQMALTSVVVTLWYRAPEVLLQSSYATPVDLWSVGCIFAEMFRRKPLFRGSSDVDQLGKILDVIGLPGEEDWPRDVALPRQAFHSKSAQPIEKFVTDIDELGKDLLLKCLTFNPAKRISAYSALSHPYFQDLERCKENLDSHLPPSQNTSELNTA
# CDK6/cyclin D1, sequence (P24385 whole entry partner): as the sequence (P24385 whole entry partner) above
# T2 sequence (Q00534 whole entry): as the sequence (Q00534 whole entry) above
# T5 sequence (Q00535 whole entry): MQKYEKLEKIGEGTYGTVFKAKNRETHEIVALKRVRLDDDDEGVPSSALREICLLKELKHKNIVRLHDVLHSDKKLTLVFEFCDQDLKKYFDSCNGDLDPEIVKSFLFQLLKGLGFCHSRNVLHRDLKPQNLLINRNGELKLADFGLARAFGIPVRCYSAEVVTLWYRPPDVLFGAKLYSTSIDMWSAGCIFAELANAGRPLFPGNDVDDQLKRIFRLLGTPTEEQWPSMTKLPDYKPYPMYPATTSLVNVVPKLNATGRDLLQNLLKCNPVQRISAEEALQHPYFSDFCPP
# CDK5/p25, sequence (Q00535 whole entry): as above
# CDK5/p25, sequence (Q15078 99-307 partner limits assumed): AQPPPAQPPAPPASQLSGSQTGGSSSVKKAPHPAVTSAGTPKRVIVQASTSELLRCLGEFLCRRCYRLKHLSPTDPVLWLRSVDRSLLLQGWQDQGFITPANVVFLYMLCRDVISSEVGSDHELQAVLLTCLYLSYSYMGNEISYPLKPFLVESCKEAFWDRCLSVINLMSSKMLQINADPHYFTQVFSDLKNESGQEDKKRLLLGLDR
# CDK9, sequence (P50750 whole entry): as the sequence (P50750 whole entry) above
# CDK7, sequence (P50613 whole entry): as the sequence (P50613 whole entry) above
smiles,measurement,setting,value
NC(=O)c1c(F)cccc1Nc1nc(NC2CCN(S(=O)(=O)CCNC(=O)CCOCCOCCOCCOCCOc3cccc4c3C(=O)N(C3CCC(=O)NC3=O)C4=O)CC2)ncc1Br (stereo not drawn) [TMX-1111],IC50,[1]; [33],6.4 nM
same,IC50,[2]; [34],9.5 nM
NC(=O)c1c(F)cccc1Nc1nc(NC2CCN(S(=O)(=O)CCNC(=O)CCOCCOCCOc3cccc4c3C(=O)N(C3CCC(=O)NC3=O)C4=O)CC2)ncc1Br (stereo not drawn) [TMX-1128],IC50,[1]; [33],4.9 nM
same,IC50,[2]; [34],11.6 nM
NC(=O)c1c(F)cccc1Nc1nc(NC2CCN(S(=O)(=O)CCNC(=O)CCOCCOCCOCCOCCOCCOCCOCCOCCOc3cccc4c3C(=O)N(C3CCC(=O)NC3=O)C4=O)CC2)ncc1Br (stereo not drawn) [TMX-1146],IC50,[1]; [33],7.3 nM
same,IC50,[2]; [34],15.5 nM
NC(=O)c1c(F)cccc1Nc1nc(NC2CCN(S(=O)(=O)CCNC(=O)CCCCCCCCOc3cccc4c3C(=O)N(C3CCC(=O)NC3=O)C4=O)CC2)ncc1Br (stereo not drawn) [TMX-1160],IC50,[1]; [33],28.7 nM
same,CDK2 degradation,[3]; 1 μM,induced CDK2 degradation
same,CDK6 degradation,[4]; immunoblot (Figure 2B),potently degraded
same,CDK7 degradation,[5]; immunoblot (Figure 2B),not degraded
same,CDK4 degradation,[6]; immunoblot (Figure 2B),potently degraded
same,CDK4 degradation,[7],not degraded
same,CDK1 degradation,[8]; 1 μM,no CDK1 degradation was observed
same,CDK5 degradation,[9]; immunoblot (Figure 2B),potently degraded
same,CDK6 degradation,[10],not degraded
same,IC50,[2]; [34],8.5 nM
same,CDK9 degradation,[11]; immunoblot (Figure 2B),not degraded
NC(=O)c1c(F)cccc1Nc1nc(NC2CCN(S(=O)(=O)CCNC(=O)CCCCCCCOc3cccc4c3C(=O)N(C3CCC(=O)NC3=O)C4=O)CC2)ncc1Br (stereo not drawn) [TMX-1162],IC50,[1]; [33],17.1 nM
same,CDK2 degradation,[3]; 1 μM,induced CDK2 degradation
same,CDK1 degradation,[8]; 1 μM,no CDK1 degradation was observed
same,IC50,[2]; [34],8.5 nM
NC(=O)c1c(F)cccc1Nc1nc(NC2CCN(S(=O)(=O)CCNC(=O)CCCCCOc3cccc4c3C(=O)N(C3CCC(=O)NC3=O)C4=O)CC2)ncc1Br (stereo not drawn) [TMX-1169],IC50,[1]; [33],20.5 nM
same,IC50,[2]; [34],31 nM
CS(=O)(=O)N1CCC(Nc2ncc(Br)c(Nc3cccc(F)c3C(N)=O)n2)CC1 [TMX-2039],enzymatic IC50 CDK2,[1]; Figure 1,low nanomolar
same,enzymatic IC50 CDK6,[12]; Figure 1,low nanomolar
same,enzymatic IC50 CDK4,[13]; Figure 1,low nanomolar
same,enzymatic IC50 CDK9,[14]; Figure 1,low nanomolar
same,enzymatic IC50 CDK1,[2]; Figure 1,low nanomolar
same,enzymatic IC50 CDK7,[15]; Figure 1,low nanomolar
NC(=O)c1c(F)cccc1Nc1nc(Nc2ccc(S(=O)(=O)NCCOCCOCCOCCOCCNc3cccc4c3C(=O)N(C3CCC(=O)NC3=O)C4=O)cc2)ncc1Br (stereo not drawn) [TMX-2138],IC50,"[1]; read-out: CDK2/cyclin A IC50, Table 3, duplicate",10.9 nM
same,IC50,"[12]; read-out: CDK6/cyclin D1 IC50, Table 3, duplicate",465 nM
same,IC50,"[13]; read-out: CDK4/cyclin D1 IC50, Table 3, duplicate",901 nM
same,IC50,"[14]; read-out: CDK9/cyclin T1 IC50, Table 3, duplicate",25.7 nM
same,IC50,"[2]; read-out: CDK1/cyclin B IC50, Table 3, duplicate",8.7 nM
same,IC50,"[16]; read-out: CDK5/p25 IC50, Table 3, duplicate",7 nM
same,IC50,"[15]; read-out: CDK7/cyclin H IC50, Table 3, duplicate",286 nM
Cc1cc(S(=O)(=O)NCCOCCOCCOCCOCCNc2cccc3c2C(=O)N(C2CCC(=O)NC2=O)C3=O)ccc1Nc1ncc(Br)c(Nc2cccc(F)c2C(N)=O)n1 (stereo not drawn) [TMX-2172],IC50,[1],6.5 nM
same,degree of degradation of JNK2 (MAPK9) (proteomics),[17],relatively weak
same,IC50,[12],2220 nM
same,CDK2 degradation,[3]; 250 nM,induced CDK2 degradation
same,IC50,[18],205 nM
same,CDK2 degradation,[19],no CDK2 degradation was detected
same,CDK6 degradation,"[4]; 250 nM, immunoblot",not affected
same,IC50,[13],7390 nM
same,number of kinases with >99% inhibition compared to DMSO,[20],14
same,CDK7 degradation,"[5]; 250 nM, immunoblot",not affected
same,degree of degradation of STK33 (proteomics),[21],relatively weak
same,CDK2 inhibition in KINOMEscan,[22],potent inhibition
same,CDK4 degradation,"[6]; 250 nM, immunoblot",not affected
same,IC50,[14],2640 nM
same,CDK2 degradation,[23],degraded in a dose dependent manner
same,growth rate inhibitory effect,[24],strong growth rate inhibitory effects
same,growth rate inhibitory potency relative to non-degrading control ZXH-7035,[24]; 72 hours,approximately 8.5 fold
same,CDK1 degradation,[8]; 250 nM,not affected
same,Aurora A degradation (proteomics),[25],effectively degraded
same,degree of degradation of RSK1 (RPS6KA1) (proteomics),[26],relatively weak
same,CDK5 degradation,[27],degraded in a dose dependent manner
same,CDK1 degradation,[28],remained intact
same,CDK5 degradation,[9]; immunoblot (Figure 3A),retained the ability to degrade CDK5
same,concentration needed to achieve observable Aurora A degradation,[29],5 µM
same,IC50,[30],46.9 nM
same,IC50,[2],20.3 nM
same,CDK2 degradation (proteomics),[31],effectively degraded
same,CDK9 degradation,"[11]; 250 nM, immunoblot",not affected
same,CDK5 degradation (proteomics),[32],effectively degraded
same,IC50,[16],6.8 nM
same,IC50,[15],2620 nM
Cc1cc(S(N)(=O)=O)ccc1Nc1ncc(Br)c(Nc2cccc(F)c2C(N)=O)n1 [TMX-3010],"discrimination for inhibiting CDK1, CDK2, and CDK5 over CDK4 and CDK6",[1]; benchmarked to CDK2 IC50 value,hundred-fold
same,IC50,[1]; [35],0.7 nM
same,IC50,[12]; [36],84.1 nM
same,IC50,[13]; [37],135 nM
same,IC50,[2]; [38],1.2 nM
same,IC50,[16]; [39],0.9 nM
NC(=O)c1c(F)cccc1Nc1nc(Nc2ccc(S(N)(=O)=O)cc2)ncc1Br [TMX-3013],IC50,[1]; [35],< 0.5 nM
same,IC50,[12]; [36],15.6 nM
same,IC50,[13]; [37],24.5 nM
same,IC50,[2]; [38],0.9 nM
same,IC50,[16]; [39],0.5 nM
